Experimental data from article PMC10085944 (Clinical Pharmacokinetics, 2023).
Like-named read-outs stand apart in the source and are kept apart here.

Columns and labels:
[1] = Safety and tolerability assessment in the Phase 1 renal impairment trial; format: in vivo, human
Summary of the method: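 Subjects admitted the day before a single 10 mg SC abdominal dose, kept on site for the first 3 days, then seen as outpatients daily to Day 8, with follow-up on Day 11. Ongoing monitoring covered AE recording (MedDRA preferred terms), vital signs, 12-lead ECGs, clinical laboratory tests, physical examinations and injection-site reactions.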

[2] = SC; slow release of M1 and M2 from the SC depot; cited from earlier work
[3] = cited from earlier work
[4] = SBS patients; dose reduction by 50% recommended; cited from earlier work

Glepaglutide
serious AEs, deaths, or AEs leading to trial withdrawal ([1]; 16 subjects, single SC dose glepaglutide 10 mg): no serious AEs, deaths, or AEs leading to trial withdrawal | total number of AEs (all non-serious and mild) ([1]; reported in 3 of 16 subjects, single SC dose 10 mg): 6 | overall safety and tolerability ([1]; single SC dose 10 mg, normal renal function and severe renal impairment or ESRD): safe and well tolerated | effective half-life [2]: 88.3 h

native GLP-2: 33-amino acid intestinal growth factor secreted in response to nutrient intake
half-life ([3]; native GLP-2, in vivo): 5 to 7 min

teduglutide
half-life ([3]; teduglutide): approximately 2 h | AUC0–∞ and Cmax in moderate or severe renal impairment/ESRD [4]: elevated
